# Screening results deposited in PubChem by several laboratories.
# Shown are actives, neighbours in structure and some others; about 1.9% of the full set was active somewhere.
# IMP-1 inh: blocks Pseudomonas aeruginosa IMP-1 metallo-beta-lactamase. purified IMP-1, nitrocefin hydrolysis, epi-absorbance fluorescence. inhibition, % at 5.6 µM. 0.45% of 290,000 active. AID 1556;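 active means inhibition above the mean plus 3 SD of all compounds in the same screening run, cut at about 4.5% in these data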;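 further: 0% = IMP-1 with DMSO and 100% = DMSO wells lacking enzyme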
#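 system = purified recombinant IMP-1 beta-lactamase | amount = 0.2 nM IMP-1, as dispensed | medium = HEPES buffer pH 7.1 with ZnSO4 and Brij 35 | times = 25 °C, 15 min preincubation, 25 min reaction | detection = plate fluorescence quenching by hydrolysis product, ex 480/em 530 nm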
# VIM-2 inhibitor: blocks Pseudomonas aeruginosa VIM-2 metallo-beta-lactamase. purified VIM-2, nitrocefin hydrolysis, epi-absorbance fluorescence. inhibition, % at 5.6 µM. 0.89% of 290,000 active. AID 1527;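 active means inhibition above the mean of all tested compounds plus 3 SD, cutoff set per screening run, cut at about 7.5% in these data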;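 further: red hydrolysis product quenches plate fluorescence so inhibitors raise well fluorescence; 0% = enzyme with DMSO and 100% = DMSO without enzyme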
# NadD inh: inhibitors of Staphylococcus aureus NadD; purified NadD enzyme, colorimetric absorbance read-out; inhibition, % at 20 µM; 0.78% of 360,000 active; in the data active means inhibition above about 26%
# core dimer inh: HCV core protein dimerization inhibition | TR-FRET GST/Flag-core106 dimerization, 1536-well | inhibition, % at 5 µM | 0.33% of 300,000 active;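 active means inhibition above the mean of all tested compounds plus 3 SD, set per screening campaign, cut at about 45% in these data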
#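 System: GST-tagged and Flag-tagged HCV core protein residues 1-106 / Input: core106 proteins, GST 13.5 nM and Flag 17 nM / Buffer or medium: KF-containing HEPES buffer, pH 7.45, DTT, CHAPS, BSA / Probe or stimulus: Eu-anti-GST and XL665-anti-Flag labelled anti-tag antibodies / Schedule: 4 h, 22.5 °C incubation / Technique: TR-FRET 671 and 617 nm emission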
# Numbers without * were called inactive; . = no result given.
SMILES,IMP-1 inh,VIM-2 inhibitor,NadD inh,core dimer inh
COc1ccccc1NC(=O)CSc1nnc(-c2ccoc2C)n1C,-1.5,0.1,-8.5,2.8
Cc1cc(-c2csc(NC(=O)c3ccc(=O)[nH]c3)n2)c(C)n1Cc1ccco1,0.0,0.0,67.1*,48.8*
Cn1c(N)c(C(=O)COC(=O)c2cc(-c3ccco3)nc3ccccc23)c(=O)n(Cc2ccccc2)c1=O,-0.8,-0.3,.,47.1*
Cc1nc2sc3c(=O)[nH]nnc3c2c(C)c1Br,0.4,11.0*,-1.1,9.1
CC1CCCC(C)N1CCCNC(=O)Cn1c(=O)c2cccn2c2cccnc21 (stereo not drawn),-4.2,1.8,-1.3,-2.7
CC1(O)C(=O)C=C2C=C(c3ccc(C#N)cc3)OC=C2C1=O (stereo not drawn),.,.,.,55.0*
N#Cc1ccc(CN2CCN(c3ccc(S(=O)(=O)N4CCCC4)cn3)CC2)cc1,.,.,-3.3,.
O=C(Nc1ccc2nc(-c3cccs3)[nH]c2c1)c1cccs1,-1.9,-2.1,-5.9,-5.6
COc1ccc(CCNC(=O)c2cc3c(=O)n4cccc(C)c4nc3s2)cc1OC,-0.2,10.1*,0.5,-0.4
COc1ccccc1-n1cnnc1SCC(=O)Nc1cccc(S(N)(=O)=O)c1,-4.7,0.1,-10.4,-12.3
CC(=O)N1C[C@H]2CON(C)[C@H]2C[C@H]1c1cccc(-c2cc(Cl)cc(Cl)c2)c1,.,.,0.4,.
CC(C)(C)c1ccc(C(CC(=O)O)NC(=O)Cc2ccc(Cl)cc2)cc1 (stereo not drawn),-2.6,-3.6,-4.2,4.0
O=C(Nc1cc(Cl)ccc1O)c1cc(-c2ccco2)on1,-1.7,-1.5,9.6,5.6
O=C(/C=C/Nc1cccc(C(F)(F)F)c1)C(F)(F)F,5.9*,-0.5,-10.4,0.1
CC(C)N1C(=O)CC(Nc2cccc3cccc(N)c23)C1=O (stereo not drawn),12.4*,-2.3,5.5,.
C#CCOCCOCCOCCNc1nc(N2CCN(C(=O)[C@H](CCC(=O)O)n3cc(CN)nn3)CC2)nc(N2CCN(C(=O)[C@H](CCCN=C(N)N)n3cc(C(N)[C@@H](C)CC)nn3)CC2)n1 (stereo partly drawn),.,.,-2.5,.
COc1cccc(-c2n[nH]c(=S)n2Cc2ccco2)c1,-4.9,9.1*,0.7,0.8
Cn1c(NCc2cccnc2)nc2c1c(=O)n(Cc1ccccc1F)c(=O)n2C,-2.7,8.3*,2.2,-2.7
COc1ccc(OC)c(NC(=O)C2CCCCC2C(=O)O)c1 (stereo not drawn),-2.5,0.9,-5.4,-13.6
Cc1cc(C)c(C)c(S(=O)(=O)NCc2ccncc2)c1C,-1.2,2.0,-3.0,-0.7
O=C(Nc1ccc(-c2nc3ccc(NC(=O)c4cccs4)cc3[nH]2)cc1)c1cccs1,11.8*,-4.6,27.5,-3.4
COc1ccc(CC(=O)Nc2ccc(-c3nnc(-c4ccccc4)o3)cc2)cc1OC,-8.2,-0.2,-11.6,82.7*
O=C(CCCN1C(=O)/C(=C\c2ccco2)SC1=S)Nc1ccc2ccccc2c1,1.5,-0.9,19.1,46.1*
CCOc1nc(Nc2ccc(OC)cc2)nc(OCC)n1,-3.1,0.2,-1.7,2.6
N#Cc1cnn2c3c(cnc12)C(=O)N1CCc2ccccc2C1C3 (stereo not drawn),-0.4,-0.3,-1.3,1.9
SMILES,IMP-1 inh,VIM-2 inhibitor,NadD inh,core dimer inh
CCc1c(C)c2ccc(OCC(=O)N(C)C)c(C)c2oc1=O,-5.5,9.8*,0.3,8.9
C[C@@H]1CNC(=O)c2c(C(=O)NCC(=O)OC(C)(C)C)ncn21,.,.,2.0,.
O=C(CCSCc1ccccc1F)NCc1ccc(F)cc1,-4.6,-3.0,-8.1,1.6
Cc1c(C)c2c(OCC(=O)NCc3cccnc3)cc3c(c2oc1=O)CCC(C)(C)O3,-4.4,8.8*,1.4,-3.2
COc1ccc(NC(=O)CCS(=O)(=O)c2ccc3c(c2)oc(=O)n3C)cc1,-2.2,-5.4,-1.1,24.0
CC(=O)c1ccc(NC(=O)CN2C(=O)/C(=C/C=C/c3ccccc3)SC2=S)cc1,-0.9,-0.6,35.9*,65.0*
O=C1/C(=C/c2ccco2)SC(=S)N1CC1CCCO1 (stereo not drawn),5.4*,0.2,7.2,16.6
COc1ccc([N+](=O)[O-])cc1N(CC(O)CN1C(=O)NC(C)(C)C1=O)S(=O)(=O)c1ccc(C)cc1 (stereo not drawn),.,.,8.0,.
COc1ccc(-c2sc(Nc3ccccc3)n[n+]2-c2ccc(F)cc2)c(C)c1C,-1.5,-5.8,8.2,-4.8
O=C(Cn1cnc2scc(-c3cccc([N+](=O)[O-])c3)c2c1=O)NCc1ccco1,0.0,3.6,-2.7,64.5*
COc1ccccc1CNC(=O)CN1C(=O)NC(c2ccccc2)(c2ccc(C)c(C)c2)C1=O (stereo not drawn),.,.,15.3,.
CN(CC(=O)Nc1ccccc1Cl)C(=O)COC(=O)c1ccc(-c2ccc(O)cc2)cc1,.,.,2.1,.
O=C(CCN1C(=O)/C(=C/C=C/c2ccccc2)SC1=S)Nc1ccccn1,-0.4,-1.2,37.0*,32.0
CCCN(CC(=O)Nc1ccccc1C)C(=O)COc1ccc2c(c1)CCC2,-4.7,-3.4,0.2,-0.1
Cc1cc(Br)c(NC(=O)CSc2n[nH]c(N)n2)c(Br)c1,.,.,2.7,.
O=C1C2C(C(=O)N1/N=C/c1cc([N+](=O)[O-])c(O)cc1O)C1C=CC2C12CC2 (stereo not drawn),-2.8,-3.5,3.9,-1.4
Cc1ccc(NC(=O)c2cncc(Br)c2)cc1S(=O)(=O)N(C)C,-0.1,-1.0,2.3,-8.7
CC(C)(C)N=Cc1c(O)ccc2oc3c(c12)CCCC3,19.4*,4.2,-5.7,2.3
CC(=O)C1=CCC(c2ccccc2)N(S(=O)(=O)c2ccccc2C)C1 (stereo not drawn),.,.,-7.1,.
COc1cccc(/C=N/NC(=O)c2nc(-c3ccccc3)cc(-c3ccccc3)n2)c1O,-2.7,-1.1,29.2*,37.6
CCOC(=O)c1c(-c2cccs2)csc1NC(=O)CC(C)C,-6.9,-0.5,6.2,-1.0
COc1ccc(C2NC(=S)NC3=C2CCCC3=C2SCCS2)cc1 (stereo not drawn),-2.2,-1.6,61.2*,47.9*
Cc1cc(N)ccc1NC(=O)CN1CCOCC1,-4.3,-2.6,-0.3,-6.5
COc1ccc(/C=N/NC(=O)c2nc(-c3ccccc3)n(-c3ccccc3)n2)c(O)c1,-5.0,-3.4,41.4*,14.7
COC(=O)Cc1cc(OC)c(OC)cc1S(=O)(=O)N(C)C,-4.1,-3.1,-2.5,-2.4
CC(C)Cn1c(-c2ccco2)csc1=Nc1cccnc1,-0.3,-2.9,11.6,50.1*
